Insulin prom inh: TRM-6 insulin promoter activity inhibition. TRM-6 cells (human fetal islet line), insulin promoter-eGFP reporter, imaging; reporter expression induced with tamoxifen. inhibition, % at 2 µM. hit rate 0.9% among 130,000;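 active = inhibition above the mean plus 3 SD, with well images judged a real hit on visual review, cut at about 60% in these data, passing the limit was not always enough; inconclusive = inhibition over the cutoff but images rejected on review; inactive = inhibition not above the cutoff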
RAM inhibit: yeast RAM network inhibition; S. cerevisiae dse1pr::URA3 reporter, 5-FOA growth OD615, 2 d; analog-sensitive cbk1-as2 kinase mutant strain; inhibition, % at 50 µM; hit rate 1.8% among 190,000;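 active = inhibition above a set limit, 3 SD over mean compound inhibition, cut at about 8.4% in these data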;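 note: 0% = DMSO-only wells with no growth and 100% = 10 µM 1-NA-PP1 full growth; inhibition rescues growth on 5-FOA so higher OD means more RAM inhibition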
Yeast lifespan up: yeast lifespan extension; S. cerevisiae growth with nicotinamide, OD615; deaD strain in restrictive glucose medium; inhibition of the nicotinamide effect, % at 10 µM; hit rate 0.68% among 130,000; AID 775;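 active = inhibition above a set limit, placed 3 SD over the median of all compounds, cut at about 26% in these data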;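 note: 0% = nicotinamide-treated wells and 100% = cells grown without nicotinamide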
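System: DeaD-strain S. cerevisiae / Buffer or medium: CSMM-D, restrictive glucose (dextrose) synthetic minimal medium / Probe or stimulus: nicotinamide, 1.5 mM, co-present with compound / Compound: one concentration, 10 µM, DMSO 0.25% / Incubation: 48 h compound exposure at 30 °C, humidified / Technique: optical density (absorbance) at 615 nm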
Yeast growth inh: yeast BB579 growth reduction in restrictive medium. S. cerevisiae BB579 growth, OD615, 48 h. inhibition, % at 10 µM. hit rate 0.51% among 140,000;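 active = inhibition above a set limit, 3 SD over the mean compound inhibition, cut at about 44% in these data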
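Test system: DeaD yeast strain BB579 / Buffer or medium: restrictive glucose-based CSMM-D medium / Doses: single 10 µM dose / Schedule: 4 h cell preincubation, 48 h compound exposure, 30 °C humidified / Technique: culture absorbance at 615 nm / Controls: amphotericin B positive control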
Ins promoter up: MIN6 insulin promoter up-regulation; MIN6 insulin promoter-GFP reporter, high-content imaging; stronger effect = higher value; z-score at 5 µM; hit rate 0.3% among 190,000;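 active = z-score above 3 at 5 µM with at least 500 cells counted in the well; inconclusive = wells under 500 cells, flagged as cytotoxic or low count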
Numbers without * were called inactive; ? = inconclusive; . = no result given. Sampled rows, rich in hits. Any-hit rate of the full collection: about 3%.

SMILES	Insulin prom inh	RAM inhibit	Yeast lifespan up	Yeast growth inh	Ins promoter up
Brc1ccc(-c2cn3ccccc3n2)s1	85.7*	0.8	-12.1	-33.1	-0.35
Cc1ccc(-n2cc(C(=O)c3ccccc3O)cn2)cc1	32.1	6.2	-12.7	-46.0	.
Cc1ccc(NC(=S)N(CCCN2CCOCC2)Cc2cccnc2)cc1C	.	0.0	.	.	-0.74
CCN(CC)CCn1c(=S)[nH]c2cc(Cl)ccc2c1=O	.	0.7	-6.1	-0.4	-1.23
O=C(CCC1CCCN(C(=O)c2ccsc2)C1)N1CCN(c2ccccn2)CC1 (stereo not given)	.	.	.	.	-0.28
COC(=O)CC1=NN(c2ccccc2)C(=O)/C1=C\c1ccc(OC)cc1	.	9.5*	52.7*	-38.0	.
O=C(Nc1ccccc1)C1=C[C@H](c2ccc3c(c2)OCO3)C[C@H](OCc2ccc(CO)cc2)O1	.	9.4*	.	.	1.55
CCN(CC)c1ccc(NC(=S)NCC2CCCO2)cc1 (stereo not given)	.	2.1	.	.	0.7
C/C(CC(=O)NC1CCCCC1)=N\NC(=O)COc1ccc(C)cc1Br	.	-0.2	.	.	0.05
COc1ccc(C)cc1S(=O)(=O)N1CCN(c2cccc(C(F)(F)F)c2)CC1	31.0	11.3*	0.3	-71.6	-1.27
Cc1ccc(S(=O)(=O)NCCC(c2ccc(F)cc2)c2ccco2)cc1 (stereo not given)	-27.6	11.1*	3.6	-4.5	-0.21
COc1ccccc1-c1c(C)oc2cc(OC(=O)c3ccco3)ccc2c1=O	-100.0	2.0	32.1*	-20.6	-0.07
O=C(/C=C/c1cccc(Oc2ccccc2)c1)N1CCOCC1	.	5.8	.	.	0.52
COc1cc(/C=C2/S/C(=N/S(=O)(=O)c3ccccc3)NC2=O)c([N+](=O)[O-])cc1OC	-37.5	9.4*	-3.1	-47.3	.
CCCNc1nc(N2CCCC2)nc(N2CCCC2)n1	83.3*	4.2	.	.	.
Nc1ncccc1OCc1ccc(Cl)c(Cl)c1	.	.	.	.	0.16
CC(=O)N1N=C(c2ccc(Cl)cc2)OC1(C)C	.	0.5	23.4	48.3*	0.44
CC(C)(C)CC(C)(C)NC(=S)NC1CCN(Cc2ccccc2)CC1	.	2.0	4.4	-17.4	-0.5
COC(=O)c1c(NC(=O)CN2CCC3(O)CCCCC3C2c2ccc(F)cc2)sc(C)c1C (stereo not given)	-14.3	0.0	0.7	-39.2	-0.1
CN(c1ccc(O)cc1)c1nc(-c2ccccc2)cs1	13.5	-0.1	-12.0	81.5*	0.84
COc1ccccc1N(CC(=O)NC(C)(C)C)S(=O)(=O)c1cccs1	-9.8	-0.4	-1.6	2.5	0.04
CC(=O)N1N=C(c2ccccc2)OC12CCCC2	-26.7	-0.5	.	.	-0.07
CC(OC(=O)c1ccncc1)C(=O)NC1CCCC1 (stereo not given)	-30.0	0.5	.	.	.
CCCC(C(=O)O)N1C(=O)/C(=C/c2cccn2C)SC1=S (stereo not given)	.	3.4	26.9*	-25.5	1.32
Cc1ccc(S(=O)(=O)N(C)CC(=O)OCC(=O)N2CCN(c3ccccc3)CC2)cc1	-48.6	8.7*	1.3	-19.6	0.75
SMILES	Insulin prom inh	RAM inhibit	Yeast lifespan up	Yeast growth inh	Ins promoter up
CN(C)S(=O)(=O)Oc1cccc(C(=O)Nc2cccc(Cl)c2)c1	-23.3	2.1	-15.2	-29.2	-0.48
C=CCn1c(SCC(=O)Nc2sccc2C(N)=O)nc2ccc(Cl)cc2c1=O	-16.2	0.7	-10.3	-54.7	-0.89
Cc1ccc(-c2nc3ccc(Cl)cc3n2OC(C)C(=O)O)cc1 (stereo not given)	52.9	4.6	.	.	-0.4
Cc1ccc2[nH]c(=O)c(CN(CCO)Cc3nnnn3CCc3ccccc3)cc2c1	-21.4	-1.3	68.3*	-15.1	-1
COC(=O)c1ccc(OC)c(CSc2nnc(COc3ccc(Cl)cc3)o2)c1	-31.0	9.7*	-5.6	-34.3	.
O=C(O)c1cnn(-c2nc(-c3ccc(F)cc3)cs2)c1C(F)(F)F	-20.9	2.0	.	.	0.17
O=C(O)[C@H](Cc1ccccc1)NC(=O)C(c1ccccc1)(c1ccccc1)c1ccccc1	.	5.8	.	.	-0.42
Cn1c(COc2ccccc2)nnc1SCc1cc(=O)[nH]c2ccccc12	.	-0.1	43.8*	-8.4	-0.36
CCCCOc1ccccc1Cn1c(=O)oc2ccccc21	.	11.0*	-0.6	-17.6	0.56
Clc1cccc(NCc2nnc(SCc3ccc(Cl)cc3Cl)o2)c1	16.3	8.4*	.	-17.8	0.35
COc1ccc(CCNc2ccc(S(=O)(=O)N3CCCC3)cc2[N+](=O)[O-])cc1	10.0	10.9*	-0.1	-24.4	-0.46
COc1cccc(-c2nnc(SCC(=O)N3CCCc4ccccc43)o2)c1	60.5	8.5*	-12.4	-40.3	0.49
CCSC1=N/C(=C\c2cccc(F)c2)C(=O)S1	10.3	-1.5	4.4	-33.8	-0.05
Cc1c(C(=O)O)cccc1-c1ccc(/C=C2/NC(=O)N(c3ccccc3)C2=O)o1	.	1.3	.	.	3.88*
O=C(CN1CCC(n2nnc3cc(C(F)(F)F)ccc32)CC1)N1CCc2ccccc21	.	0.9	39.6*	-28.9	-0.5
C[C@@H](NC(=O)c1nc[nH]c1C(=O)N[C@@H](Cc1ccccc1)C(=O)OCc1ccccc1)c1ccccc1	.	7.9	.	.	-0.47
CCN(CC)S(=O)(=O)c1cnccc1N1CCN(c2cccc(Cl)c2)CC1	-66.7	-0.4	5.1	-42.6	-0.77
O=C(Cc1cccc2ccccc12)NCCOc1ccccc1F	.	0.0	.	.	0.28
N#C/C(=C/c1cn(-c2ccccc2)nc1-c1cccc(OCc2ccc(F)cc2)c1)C(=O)NCCCn1ccnc1	-32.3	2.2	-5.7	62.8*	-0.46
O=C(COC(=O)CNC(=O)c1ccc(-c2ccccc2)cc1)NCc1ccco1	.	2.2	.	.	0.04
COc1ccccc1C(=O)Nc1sc(C(=O)N2CCCC2)c(C)c1C#N	-21.4	8.5*	.	.	-1.66
COc1ccc(N2CCCC2=N)c(OC)c1	.	.	.	.	0.51
COC(=O)CC1=NN(c2ccc(OC)cc2)C(=O)/C1=C\c1ccc(Cl)cc1	.	4.0	31.4*	-24.1	.
Cc1ccccc1CNc1ccc(C(CC(N)=O)NC(=O)c2ccccc2)cc1[N+](=O)[O-] (stereo not given)	.	.	.	.	-0.6
COc1cccc(-c2nc(CSCC(=O)N3CCc4ccccc43)c(C)o2)c1	9.1	8.8*	-5.8	-29.6	0.03
SMILES	Insulin prom inh	RAM inhibit	Yeast lifespan up	Yeast growth inh	Ins promoter up
CCc1cc(C(=O)OC)c(NC(=O)CC2Nc3cc(C)c(C)cc3NC2=O)s1 (stereo not given)	2.7	0.9	0.0	-13.3	0.06
O=C(CN(Cc1ccccc1)C(=O)CSc1nnc(COc2ccccc2)o1)NC1CCCC1	73.3	8.6*	.	-29.7	.
CSc1ccc(NC(=O)c2cccnc2)cc1C#N	.	2.2	.	.	-0.02
Cc1ccc(N/C=C/C(=O)c2sc(-c3ccccc3)nc2C)cc1	21.7	9.0*	-3.4	-32.2	-0.14
COc1ccc(C(=O)Cn2c(C(=O)/C=C/c3ccccc3)nc3ccccc32)cc1	-16.2	1.8	16.6	-66.9	1
CN1CCN(c2oc(Cc3cccc4ccccc34)nc2C#N)CC1	.	.	.	.	-0.12
Cc1ccnc(N2C(=O)c3cccc4c([N+](=O)[O-])ccc(c34)C2=O)c1	.	2.1	41.5	-10.2	3.14*

Screens as filed in PubChem.
